Source: ChEMBL document CHEMBL1150687, “Three new cytotoxic sesterterpenes from a marine sponge Spongia sp” (J Nat Prod, 2003)
≈ marks a conversion by molar mass, not a printed value. Calls of active or inactive are those of the source. The rule behind the calls is not given here.

Assays:
L1210 = assay: Cytotoxicity against mouse L1210 cells; format: functional, cell-based
HeLa = assay: Cytotoxicity against human HeLa cells; format: functional, cell-based
A549 = assay: Cytotoxicity against human A549 cells; format: functional, cell-based
KB = assay: Cytotoxicity against human KB cells; format: functional, cell-based
CCRF S-180 [1] = assay: Antitumor activity against mouse S180 cells xenografted ICR/kwl mouse assessed as increase in mouse life span at 10 mg/kg, ip relative to control; format: functional
Outline: (§1)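 Female ICR/kwl mice (7 weeks, 19-21 g), six per group, inoculated ip with 0.1 mL sarcoma-180 suspension (1×10^7 cells/mL in saline). Compound dissolved in a little dimethylacetamide, suspended in 10% Tween 80-saline (1 mg/mL), given ip on days 1, 5 and 9 after inoculation. Survival followed; ILS (%) = (A/B − 1)×100 from weighed median survival days, treated versus untreated controls.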

CCRF S-180 [2] = assay: Antitumor activity against mouse S180 cells xenografted ICR/kwl mouse assessed as increase in mouse life span at 5 mg/kg, ip relative to control; format: functional; outline: as §1

SMILES	IC50 (L1210) [µg/mL]	IC50 (HeLa) [µg/mL]	IC50 (A549) [µg/mL]	IC50 (KB) [µg/mL]	Activity (CCRF S-180 [1]; route intraperitoneal) [%]	Activity (CCRF S-180 [2]; route intraperitoneal) [%]	Activity (CCRF S-180 [1])	Activity (CCRF S-180 [2])
CO[C@@H]1C[C@H]2[C@]3(C)CC[C@H]4C(C)(C)CCC[C@]4(C)[C@H]3C[C@@H](OC(C)=O)[C@]2(C)C2=C1C(=O)O[C@H]2O	2.2 (≈ 4.64 µM)	5.3 (≈ 11.2 µM)	5.3 (≈ 11.2 µM)	15.6 (≈ 32.9 µM)				
CC(=O)O[C@@H]1C[C@@H]2[C@@]3(C)CCCC(C)(C)[C@@H]3CC[C@@]2(C)[C@@H]2CC=C3CO[C@@H](O)[C@@H]3[C@@]12C	2.1 (≈ 4.88 µM)	22.5 (≈ 52.2 µM)	29.4 (≈ 68.3 µM)	16.2 (≈ 37.6 µM)	28			
O=c1[nH]cc(F)c(=O)[nH]1 [FLUOROURACIL]						32.9	Active	
CC1(C)CCC[C@]2(C)[C@H]3C[C@@H](O)[C@]4(C)[C@@H]5C(=CC[C@H]4[C@]3(C)CC[C@@H]12)C(=O)O[C@H]5O	2.3 (≈ 5.71 µM)	15 (≈ 37.3 µM)	14.8 (≈ 36.8 µM)	14.3 (≈ 35.5 µM)				inactive
CC1(C)CCC[C@]2(C)[C@H]3C[C@@H](O)[C@]4(C)[C@H]5COC(=O)C5=CC[C@H]4[C@]3(C)CC[C@@H]12	1.6 (≈ 4.14 µM)	16.5 (≈ 42.7 µM)	16.5 (≈ 42.7 µM)	17.1 (≈ 44.2 µM)		50.3		
CC(=O)O[C@@H]1C[C@@H]2[C@@]3(C)CCCC(C)(C)[C@@H]3CC[C@@]2(C)[C@@H]2CC=C3C(=O)O[C@@H](O)[C@@H]3[C@@]12C	13.2 (≈ 29.7 µM)	26 (≈ 58.5 µM)	23.7 (≈ 53.3 µM)	18.5 (≈ 41.6 µM)				
CC1(C)CCC[C@]2(C)[C@H]3C[C@@H](O)[C@]4(C)c5cocc5CC[C@H]4[C@]3(C)CC[C@@H]12	> 50	19.5 (≈ 52.6 µM)	> 50	> 50				
CO[C@@]12[C@H](COC(N)=O)C3=C(C(=O)C(C)=C(N)C3=O)N1C[C@@H]1N[C@@H]12 [MITOMYCIN]	0.02 (≈ 0.0598 µM)	0.015 (≈ 0.0449 µM)	0.02 (≈ 0.0598 µM)	0.015 (≈ 0.0449 µM)				
